Experimental data as given in ChEMBL document CHEMBL4680083, “Identification of Tricyclic Agonists of Sphingosine-1-phosphate Receptor 1 (S1P) Employing Ligand-Based Drug Design” (J Med Chem, 2016).
Activity calls are given as the source filed them. The rule behind the calls is not given here.

What was measured:
Rattus norvegicus [1] = assay: Reduction in circulating lymphocytes count in Lewis rat blood at 1 mg/kg, po measured at 24 hrs by hematology analyzer based analysis; format: functional; parameters: scale not given: the % may be the effect or the level left
Procedure, shortened: (§1)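 Lewis rats were given an oral dose as a solution or suspension in PEG300, with controls receiving vehicle only. Blood was taken by retro-orbital bleeding under isoflurane at 4 and 24 h. Lymphocytes were counted on a hematology analyzer. Reduction is relative to the vehicle group, averaged over the animals in each group (n = 3−4).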

[2] = Plasma concentration in Lewis rat at 1 mg/kg, po measured at 24 hrs; format: ADME, organism-based; conditions: Lewis, plasma
Procedure, shortened: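 Lewis rats received a single oral 1.0 mg/kg dose as solution or suspension in PEG300. Blood was drawn retro-orbitally under isoflurane at 4 h and 24 h, within the blood lymphocyte reduction study. n = 3−4 per group, group mean reported.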

Rattus norvegicus [3] = assay: Reduction in circulating lymphocytes count in Lewis rat blood administered orally measured at 4 to 24 hrs by hematology analyzer based analysis; format: functional, organism-based; procedure, shortened: as §1
[4] = target: Sphingosine 1-phosphate receptor 1 (Homo sapiens, UniProt P21453); assay: Agonist activity at human S1P1 assessed as stimulation of cAMP accumulation relative to control; format: functional; conditions: filed as agonist
Chain of Sphingosine 1-phosphate receptor 1 (Homo sapiens, UniProt P21453) (P21453 whole entry): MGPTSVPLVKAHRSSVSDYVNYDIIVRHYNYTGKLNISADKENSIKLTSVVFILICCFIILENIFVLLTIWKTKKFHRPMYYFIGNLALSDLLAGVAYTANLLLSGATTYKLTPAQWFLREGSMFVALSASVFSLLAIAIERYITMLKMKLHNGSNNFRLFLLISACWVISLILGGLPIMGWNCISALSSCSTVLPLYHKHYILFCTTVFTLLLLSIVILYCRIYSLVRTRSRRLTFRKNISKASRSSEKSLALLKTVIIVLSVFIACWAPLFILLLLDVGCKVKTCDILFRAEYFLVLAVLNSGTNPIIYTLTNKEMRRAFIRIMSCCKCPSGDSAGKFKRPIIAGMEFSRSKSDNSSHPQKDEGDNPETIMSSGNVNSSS

[5] = target: Sphingosine 1-phosphate receptor 1 (Rattus norvegicus, UniProt P48303); assay: Agonist activity at rat S1P1 expressed in CHO cell membranes assessed as stimulation of [35S]-GTPgamma-S binding measured after 45 mins by liquid scintillation counting method; parameters: species or system Cell membrane
Chain of Sphingosine 1-phosphate receptor 1 (Rattus norvegicus, UniProt P48303) (P48303 whole entry): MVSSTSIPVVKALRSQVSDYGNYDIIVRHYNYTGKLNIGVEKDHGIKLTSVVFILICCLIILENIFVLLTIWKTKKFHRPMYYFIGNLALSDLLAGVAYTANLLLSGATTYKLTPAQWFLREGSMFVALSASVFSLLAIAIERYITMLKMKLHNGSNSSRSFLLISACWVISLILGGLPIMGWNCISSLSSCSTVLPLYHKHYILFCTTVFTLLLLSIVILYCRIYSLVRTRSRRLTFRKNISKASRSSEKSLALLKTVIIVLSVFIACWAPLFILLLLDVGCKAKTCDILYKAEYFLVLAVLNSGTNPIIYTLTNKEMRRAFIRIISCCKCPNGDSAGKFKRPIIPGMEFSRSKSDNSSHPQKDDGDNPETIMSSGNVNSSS
Procedure, shortened: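 S1P1/CHO cell membranes at 3 μg protein/well with 3-fold compound dilutions. [35S]GTPγS 0.2 nM final, 45 min at room temperature. Filter-plate capture, water washes, scintillation counting. EC50 taken at 50% of each compound's own Ymax.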

[6] = Protein binding in human assessed as bound fraction; format: ADME; conditions: read-out: PB (converted)
[7] = Protein binding in mouse assessed as bound fraction; format: ADME; conditions: read-out: PB (converted)
Homo sapiens = species: Homo sapiens; assay: Inhibition of calcium channel (unknown origin) at 10 uM by patch clamp technique relative to control
Cytochrome P450 1A2 = target: T1, Cytochrome P450 1A2 (Homo sapiens, UniProt P05177); assay: Inhibition of CYP1A2 (unknown origin); format: ADME
T1 sequence (P05177 whole entry): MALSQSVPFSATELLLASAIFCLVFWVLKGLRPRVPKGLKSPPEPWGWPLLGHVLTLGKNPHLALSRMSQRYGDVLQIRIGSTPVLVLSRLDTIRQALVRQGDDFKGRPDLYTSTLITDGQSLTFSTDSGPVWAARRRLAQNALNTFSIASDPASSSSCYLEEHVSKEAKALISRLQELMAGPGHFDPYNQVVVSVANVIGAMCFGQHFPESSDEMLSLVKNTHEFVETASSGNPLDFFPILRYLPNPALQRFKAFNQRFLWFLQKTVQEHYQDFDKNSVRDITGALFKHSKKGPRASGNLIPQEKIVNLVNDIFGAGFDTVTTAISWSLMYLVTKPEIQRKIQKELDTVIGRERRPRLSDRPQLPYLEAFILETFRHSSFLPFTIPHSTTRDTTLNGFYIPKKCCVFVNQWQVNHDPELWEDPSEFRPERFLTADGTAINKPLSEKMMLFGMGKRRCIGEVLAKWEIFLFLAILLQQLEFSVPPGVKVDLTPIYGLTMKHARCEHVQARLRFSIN

Cytochrome P450 2B6 = target: T2, Cytochrome P450 2B6 (Homo sapiens, UniProt P20813); assay: Inhibition of CYP2B6 (unknown origin); format: ADME
T2 sequence (P20813 whole entry): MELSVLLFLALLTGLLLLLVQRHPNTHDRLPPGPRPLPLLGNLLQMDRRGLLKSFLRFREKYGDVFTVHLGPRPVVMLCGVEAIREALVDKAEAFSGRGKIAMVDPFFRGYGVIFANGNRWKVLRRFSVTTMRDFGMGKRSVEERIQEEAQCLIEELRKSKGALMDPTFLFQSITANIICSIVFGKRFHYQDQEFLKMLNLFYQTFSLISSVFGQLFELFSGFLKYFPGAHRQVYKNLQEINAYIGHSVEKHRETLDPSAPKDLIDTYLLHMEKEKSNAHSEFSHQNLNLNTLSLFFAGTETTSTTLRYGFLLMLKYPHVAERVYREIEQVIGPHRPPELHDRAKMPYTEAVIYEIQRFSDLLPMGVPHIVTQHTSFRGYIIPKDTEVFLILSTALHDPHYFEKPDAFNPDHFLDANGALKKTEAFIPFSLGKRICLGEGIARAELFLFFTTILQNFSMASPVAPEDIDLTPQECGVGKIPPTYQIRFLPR

[8] = Metabolic stability in human assessed as half-life; format: ADME
[9] = Metabolic stability in rat assessed as half-life; format: ADME
[10] = Metabolic stability in dog assessed as half-life; format: ADME, Canis lupus familiaris
[11] = Cmax in rat at 1 mg/kg, po or 1 mg/kg, iv; format: ADME, organism-based; parameters: dose 1 mg/kg; conditions: in vivo
[12] = Tmax in mouse at 5 mg/kg, po or 2 mg/kg, iv; format: ADME, organism-based; conditions: in vivo
[13] = Tmax in rat at 1 mg/kg, po or 1 mg/kg, iv; format: ADME, organism-based; conditions: in vivo
[14] = AUC in dog at 0.1 mg/kg, po; format: ADME, organism-based, Canis lupus familiaris; parameters: dose 0.1 mg/kg; conditions: in vivo
[15] = Half-life in cynomolgus monkey at 0.5 mg/kg, po or 0.5 mg/kg, iv; format: ADME, organism-based, Macaca fascicularis; conditions: in vivo
[16] = Clearance in cynomolgus monkey at 0.5 mg/kg, po or 0.5 mg/kg, iv; format: ADME, organism-based, Macaca fascicularis; conditions: in vivo
[17] = Clearance in dog at 0.1 mg/kg, po or 0.1 mg/kg, iv; format: ADME, organism-based, Canis lupus familiaris; conditions: in vivo
[18] = Volume of distribution at steady state in rat at 1 mg/kg, po or 1 mg/kg, iv; format: ADME, organism-based; conditions: in vivo, read-out: Vdss
[19] = Volume of distribution at steady state in dog at 0.1 mg/kg, po or 0.1 mg/kg, iv; format: ADME, organism-based, Canis lupus familiaris; conditions: in vivo, read-out: Vdss
[20] = Oral bioavailability in mouse at 5 mg/kg; format: ADME, organism-based; conditions: in vivo
[21] = Oral bioavailability in rat at 1 mg/kg; format: ADME, organism-based; conditions: in vivo
[22] = Oral bioavailability in dog at 0.1 mg/kg; format: ADME, organism-based, Canis lupus familiaris; conditions: in vivo
Rattus norvegicus [23] = assay: Antiarthritic activity in Lewis rat model of Complete Freund's adjuvant-induced arthritis at 0.03 mg/kg, po QD administered for 21 days after CFA injection and measured weekly three times upto day 21 by water displacement plethysmometry; format: functional, organism-based; conditions: time 21.0 day
Procedure, shortened: (§2)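 Male Lewis rats, 200−225 g, n = 8 per group. Immunized at the tail base with 100 μL of 10 mg/mL ground Mycobacterium butyricum in incomplete Freund's adjuvant. Oral dosing once daily in PEG300 vehicle from the day of immunization for 21 days, at 0.03, 0.1 or 1.0 mg/kg. Dexamethasone 0.1 mg/kg PO QD as positive control. Paw volume by water displacement plethysmometry, day 7 to day 21.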

Rattus norvegicus [24] = assay: Antiarthritic activity in Lewis rat model of Complete Freund's adjuvant-induced arthritis assessed as reduction in paw swelling at 0.1 mg/kg, po qd administered for 21 days after CFA injection and measured weekly three times upto day 21 by water displacement plethysmometry; format: functional; parameters: scale not given: the % may be the effect or the level left; conditions: time 21 day; procedure, shortened: as §2
Rattus norvegicus [25] = assay: Antiarthritic activity in Lewis rat model of Complete Freund's adjuvant-induced arthritis assessed as reduction in paw swelling administered orally once daily for 21 days after CFA injection and measured weekly three times upto day 21 by water displacement plethysmometer; format: functional, organism-based; conditions: 504 h; procedure, shortened: as §2

concentration at 24 h [2]: 13 nM
EC50 (Rattus norvegicus [3]): 2.5 nM
Emax [4]: 93%
EC50 [5]: 0.31 nM
fraction unbound [6]: 0.004
fraction unbound [7]: 0.007
inhibition (Homo sapiens): 11%
IC50 (Cytochrome P450 1A2): > 40000 nM
IC50 (Cytochrome P450 2B6): > 40000 nM
half-life [8]: > 2 h
half-life [9]: > 2 h
half-life [10]: > 2 h
Cmax [11]: 140 nM
Tmax [12]: 3 h
Tmax [13]: 4 h
AUC [14]: 2.3 µM·h
half-life [15]: 18 h
clearance [16]: 2.4 mL/min/kg
clearance [17]: 1.4 mL/min/kg
Vd [18]: 4.8 L/kg
Vd [19]: 2.5 L/kg
F [20]: 80%
bioavailability [21]: 43%
bioavailability [22]: 95%
EC50 (Rattus norvegicus [25]): 24 nM
Structure (SMILES): O=C(O)C1CN(Cc2ccc3c(c2)CCc2c-3noc2-c2onc(-c3ccccc3)c2C(F)(F)F)C1
Activity (Rattus norvegicus [1]): 80%
Activity (Rattus norvegicus [23]): inactive
Activity (Rattus norvegicus [24]): >50%
